# Source: PubChem
# CHO-K1 Ca antag: M1 antagonist counterscreen hit in parental CHO-K1 cells; hit rate 0.6% among 360,000; inhibition, % at 3 µM; ATP-induced calcium, Fluo-8 fluorescence;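 active means inhibition above a per-plate cutoff, the plate's mean sample inhibition plus 3 SD, cut at about 24% in these data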;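 further: 0% = DMSO plus EC80 ATP and 100% = DMSO alone without ATP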
# CHO parental Ca: signal in parental CHO cells, OX1R antagonist counter-screen. inhibition, % at 5.6 µM. AID 463079. parental CHO-K1, ATP-induced calcium, Fluo-8 fluorescence. hit rate 0.63% among 330,000;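 active means inhibition above that plate's mean sample inhibition plus 3 SD, cut at about 26% in these data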;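 further: 0% = ATP-challenged DMSO wells and 100% = DMSO wells without ATP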
#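 Test system: parental CHO cells; detection: calcium-sensitive Fluo-8 fluorescence; evaluation: percent inhibition of calcium signal; also added: ATP as calcium-mobilizing challenge; repeats: one well per compound; control set: ATP-challenged DMSO wells low, unchallenged DMSO wells high; compound: single nominal dose of 5.6 µM per compound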
# CHO-K1 Ca ag: counter-screen for M1 agonists: effect in parental CHO-K1 cells; AID 602248; activation, % at 3 µM; Fluo-8 calcium fluorescence; scaled to maximal ATP response, vehicle zero; hit rate 0.48% among 360,000; in the data active means activation above about 15%;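 further: untransfected CHO-K1 host cells lacking M1 receptor as counterscreen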
# OX1R antag-1: antagonists of human orexin 1 receptor; hit rate 0.43% among 330,000; CHO/OX1R cells, Fluo-8 calcium fluorescence, orexin A; inhibition, % at 5 µM; AID 434989; O43613;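 active means inhibition above its plate's threshold, mean inhibition of all tested compounds on the plate plus 3 SD, cut at about 37% in these data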;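 further: 0% = orexin A challenge wells and 100% = SB-334867-A antagonist wells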
# Target sequence (O43613 whole entry, looked up): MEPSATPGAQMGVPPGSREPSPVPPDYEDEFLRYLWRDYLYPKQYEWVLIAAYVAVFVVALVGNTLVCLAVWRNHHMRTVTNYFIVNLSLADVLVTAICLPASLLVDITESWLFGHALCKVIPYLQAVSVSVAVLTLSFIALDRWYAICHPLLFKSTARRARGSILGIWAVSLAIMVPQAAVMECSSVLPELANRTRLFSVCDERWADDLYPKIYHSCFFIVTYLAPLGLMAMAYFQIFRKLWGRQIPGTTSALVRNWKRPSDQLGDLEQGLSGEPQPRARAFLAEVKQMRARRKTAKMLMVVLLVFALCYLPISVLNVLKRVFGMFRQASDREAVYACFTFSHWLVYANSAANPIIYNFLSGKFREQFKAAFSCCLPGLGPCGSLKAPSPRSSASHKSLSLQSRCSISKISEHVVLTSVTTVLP
# OX1R antag-2: blocks the human orexin 1 receptor. inhibition, % at 6.6 µM. OX1R-expressing cells, FRET antagonist read-out. hit rate 1.8% among 330,000. AID 485270; in the data active means inhibition mostly above about 38%, no sharp cut-off; inactive means mostly below about 40%;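 further: 0% = agonist challenge alone and 100% = reference antagonist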
# CHO-K1 Ca PAM: counter-screen for M1 PAMs: effect in parental CHO-K1 cells | hit rate 0.02% among 360,000 | AID 602247 | ATP EC20, Fluo-8 calcium fluorescence; 0% at ATP EC20, 100% at ATP max | activation, % at 3 µM;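 active means activation above the run cutoff, the mean activation of all test compounds plus 3 SD, cut at about 40% in these data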;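 further: peak over basal fluorescence ratio in a 140 s read after ATP addition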
# OX1R Ca confirm: confirmation of human orexin 1 receptor antagonists; shares compounds with OX1R antag-1; inhibition, % at 5 µM; CHO/OX1R cells, orexin A calcium Fluo-8 fluorescence; hit rate 38% among 1,100; in the data active means inhibition above about 29%;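 further: 0% = agonist challenge alone and 100% = reference antagonist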
# CHO Ca triplic: signal in parental CHO cells, OX1R antagonist counter-screen; shares compounds with OX1R antag-1; parental CHO-K1, ATP-induced calcium, Fluo-8 fluorescence; inhibition, % at 5.6 µM; hit rate 9.3% among 1,100; AID 492965;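 active means inhibition above a per-plate limit, the mean inhibition of that plate's test compounds plus 3 SD, cut at about 25% in these data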;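 further: 0% = ATP challenge with DMSO and 100% = DMSO without ATP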
# * = called active by the depositor; nt = not tested or not shown. This is a sample that favours compounds with a hit; in the whole collection about 2.9% have one here.
SMILES,CHO-K1 Ca antag,CHO parental Ca,CHO-K1 Ca ag,OX1R antag-1,OX1R antag-2,CHO-K1 Ca PAM,OX1R Ca confirm,CHO Ca triplic
CC(C)Cc1nnc(NC(=O)c2ccc(S(=O)(=O)N3CCCC3)cc2)s1,5,nt,1,nt,nt,6,nt,nt
CC(C)C[C@H]1CN(CCCC[C@@H]2CNC(=O)C(=O)N2Cc2ccccc2)C(=O)C(=O)N1CC1CCCCC1,-11,nt,0,nt,nt,3,nt,nt
CCOC(=O)CC(=O)CSc1ncnc2c1oc1ccccc12,10,-22,0,33,-90,1,14,2
CCOc1ccc(NC2=C(Cl)C(=O)N(Cc3ccccc3)C2=O)cc1,-14,5,1,51*,33,12,-7,-8
CCN1/C(=C\C=C2\C(=O)N(C)C(=S)N2C)Sc2ccccc21,-1,3,0,-10,4,14,nt,nt
C[C@H](CO)N1C[C@H](C)[C@@H](CN(C)Cc2ccc3c(c2)OCCN3C)OCc2cnnn2CCCC1=O,-2,nt,1,nt,nt,3,nt,nt
COc1cc(S(=O)(=O)N(CCc2ccccc2)Cc2cccs2)ccc1-n1cnnn1,14,14,0,52*,12,-6,3,10
N=c1c(S(=O)(=O)c2ccc(F)cc2)cc2c(=O)n3ccccc3nc2n1CC1CCCO1 (stereo not drawn),-24,6,1,-3,14,4,nt,nt
COC(=O)c1ccc2c(c1)C(C)(C)C(/C=C/c1ccc(O)cc1)=[N+]2C,11,14,5,31,25,2,66*,52*
COc1ccc(NC(=S)N2CCN(c3ccc4c(c3)C3CCN(C(=O)OCc5ccccc5)C4C3)CC2)c(OC)c1 (stereo not drawn),13,nt,5,nt,nt,20,nt,nt
CCC(C(=O)OCC(=O)N1CCN(S(=O)(=O)c2ccc(C)cc2C)CC1)c1ccccc1 (stereo not drawn),-6,-13,5,-4,5,8,nt,nt
COc1ccc(CCNCc2ccc(-c3ccccc3)cc2)cc1OC,-4,nt,11,nt,nt,29,nt,nt
CCOC(=O)NC(c1ccc(C(C)C)cc1)C(Cl)(Cl)Cl (stereo not drawn),-9,-4,0,42*,54,15,10,-2
CCC(=O)N1CCCc2cc(S(=O)(=O)N3CCN(c4ccccn4)CC3)ccc21,13,-22,1,-31,11,-7,nt,nt
O=C(c1ccc(Br)cc1)N1CCN(c2ccccn2)CC1,-8,nt,1,nt,nt,5,nt,nt
COCCN=c1scc(-c2cc(OC)ccc2OC)n1/N=C/c1c[nH]c2ccccc12,7,0,3,31,42,-2,35*,-10
N#Cc1cc(C(=O)c2cc(Br)ccc2O)cn(Cc2ccccc2)c1=O,14,23,10,24,9,8,2,10
CCCN1C(=O)/C(=C/c2ccc(N3CCOCC3)cc2)NC1=S,15,24,24*,26,4,1,15,19
COc1cccc(Nc2c(Nc3cccc(OC)c3)c(=O)c2=O)c1,9,4,1,-8,10,-6,nt,nt
COCCCNC(=O)c1ccc([N+](=O)[O-])cc1,-10,1,0,-6,42,23,nt,nt
Cc1ccc(C(=O)N2CCC(Cc3ccccc3)CC2)cc1[N+](=O)[O-],-12,11,1,28,29,15,17,-3
COc1ccccc1OCC(=O)Nc1ccc(S(=O)(=O)N2CCCC2)cc1,-16,-5,3,-7,11,9,nt,nt
Cc1ccc(OCC(=O)NNc2c3ccccc3nc3ccccc23)cc1,2,-21,6,-3,53,-10,nt,nt
CCN1CCN(S(=O)(=O)c2ccc(Cl)c(C(=O)N(C)Cc3ccc(F)cc3)c2)CC1,-5,-17,2,-31,15,-5,nt,nt
COc1c2c(cc3oc(CO[C@@H]4O[C@H](CO)[C@@H](O)[C@H](O)[C@H]4O)cc(=O)c13)O[C@H](C(C)(C)O)C2,-7,-2,-1,-10,6,3,nt,nt
SMILES,CHO-K1 Ca antag,CHO parental Ca,CHO-K1 Ca ag,OX1R antag-1,OX1R antag-2,CHO-K1 Ca PAM,OX1R Ca confirm,CHO Ca triplic
COc1ccc(C)cc1S(=O)(=O)N1CCCC(C(=O)NC2CC2)C1 (stereo not drawn),9,-11,10,-3,13,1,nt,nt
COC(=O)C1=C(C)N(Cc2ccccc2)C(=NCc2ccccc2)N[C@H]1c1cccc(F)c1,-5,14,7,29,22,19,33*,7
CCOc1ccc2oc(C(=O)Nc3ccc(C)cn3)c(C)c2c1,-14,nt,1,nt,nt,20,nt,nt
COc1ccc(NS(=O)(=O)c2ccc(-c3coc(C)n3)cc2)cc1,-11,11,6,15,20,9,nt,nt
O=C1/C(=C/c2ccc3c(c2)OCO3)SC(=S)N1CCC(=O)N(CCO)c1ccccc1,13,nt,1,nt,nt,-7,nt,nt
O=C(CSC1=Nc2ccccc2C2CC=NN12)NCc1ccco1 (stereo not drawn),-3,-4,0,57*,33,3,24,4
COC(=O)c1c(-c2ccc(N(C)C)cc2)sc2ccc(OC)cc12,8,-19,4,65*,30,1,16,-7
COc1ccc(-c2ocnc2C(=O)NCc2nn(-c3ccccc3)nc2C)cc1,12,24,11,38,25,2,8,29*
COc1ccccc1Nc1nnc(SCC(=O)Nc2nc(-c3ccc(F)cc3)cs2)s1,-14,3,-1,-14,18,-10,nt,nt
COC(=O)[C@H](Cc1c[nH]c2ccccc12)NC(=O)CCCc1c[nH]c2ccccc12,3,23,16*,47,40,12,64*,15
Cc1ccc(-c2cc3nc(-c4ccccc4)cc(N4CCC5(CC4)OCCO5)n3n2)cc1,2,12,0,39,40,8,36*,-10
Cc1cc(C)nc(/N=C(\N)Nc2ccc(F)c([N+](=O)[O-])c2)n1,18,12,4,25,29,-3,40*,8
C=CCC(COCc1ccccc1)NS(=O)(=O)c1ccccc1Br (stereo not drawn),-5,-11,-1,34,49,10,8,-7
NC(=O)CNC(=O)[C@@H]1CC2(CC(c3cccc([N+](=O)[O-])c3)=NO2)CN1C(=O)c1ccccc1 (stereo partly drawn),-12,-6,0,-7,44,9,nt,nt
COc1ccc(N(CC(=O)Nc2cccc(N(C)S(C)(=O)=O)c2)S(=O)(=O)c2ccc(C)cc2)cc1,-18,-4,3,27,28,17,10,1
COc1cccc(-c2cc(C(=O)N3CCN(C(=O)c4ccco4)CC3)on2)c1,-22,-17,2,-34,14,11,nt,nt
